# Test results: PubChem BioAssay AID588817 (The Scripps Research Institute Molecular Screening Center, 2011)
# Activity calls are given as the source filed them.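 The calls were made as follows: active = compounds cutting probe labeling of the enzyme in cells by at least 50% at 0.1 µM; inactive = under 50% inhibition at that dose.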
# Biological target: Platelet-activating factor acetylhydrolase (Mus musculus) (UniProt Q60963)
# Assay: pPAFAH inhibition in transfected cells, late-stage follow-up, cell-based, gel-based competitive ABPP, fluorescence (AID 588817)
# Settings: HEK293T overexpressing mouse pPAFAH, 4 h; at 10 µM (top of the series)
# In short: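 Detection: gel fluorescence band intensity after SDS-PAGE; System: HEK293T cells transiently overexpressing mouse pPAFAH, treated in situ; Amount: lysate fractions at 1 mg/mL protein; Control set: DMSO high control, blank-gel background low control; Schedule: 4 h compound treatment, 30 min probe labelling, 37 °C; Reagent: 1 µM FP-Rh probe.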
# Platelet-activating factor acetylhydrolase (Mus musculus), sequence (Q60963 whole entry, looked up): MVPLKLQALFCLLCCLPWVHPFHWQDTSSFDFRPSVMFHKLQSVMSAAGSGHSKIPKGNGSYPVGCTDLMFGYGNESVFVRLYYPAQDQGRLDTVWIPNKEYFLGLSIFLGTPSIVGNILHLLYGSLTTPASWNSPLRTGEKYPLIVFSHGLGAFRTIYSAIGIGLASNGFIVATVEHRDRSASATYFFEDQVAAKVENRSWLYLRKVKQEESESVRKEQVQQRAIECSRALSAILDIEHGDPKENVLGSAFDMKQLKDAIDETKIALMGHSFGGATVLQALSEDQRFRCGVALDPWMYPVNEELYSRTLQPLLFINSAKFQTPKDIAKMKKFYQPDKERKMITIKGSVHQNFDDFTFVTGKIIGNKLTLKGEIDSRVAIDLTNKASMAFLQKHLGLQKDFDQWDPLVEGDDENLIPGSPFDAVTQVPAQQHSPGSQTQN
smiles,measurement,value
Cc1cc(N2CCN(C(=O)Oc3ccc(-c4ccccc4)cn3)CC2)c2ccccc2n1,inhibition,100% (active)
